≈ marks a conversion by molar mass, not a printed value.
Tests used:
[1] = tested on: Pseudomonas aeruginosa; test: Antibacterial activity against Pseudomonas aeruginosa NCTC 13437 assessed as bacterial growth inhibition incubated for overnight by microbroth dilution method; assay type: functional
Summary of the method: (§1)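 Broth microdilution in Tryptic Soy Broth. DMSO stocks were diluted in TSB as 2-fold series. Overnight TSB cultures were back-diluted to OD 0.01 and mixed 1:1 with compound. Incubation was overnight at 37 °C. MIC was the lowest concentration without visible growth (<0.1 OD600). DMSO vehicle was checked at equivalent concentrations.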

[2] = tested on: Staphylococcus aureus; test: Antibacterial activity against methicillin sensitive Staphylococcus aureus ATCC 9144 assessed as bacterial growth inhibition incubated for overnight by microbroth dilution method; assay type: functional
Summary of the method: (§2)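 Microbroth dilution in Tryptic Soy Broth. DMSO stocks were diluted in TSB as 2-fold series. Overnight TSB cultures were back-diluted to OD 0.01 and mixed 1:1 with compound. Incubation was overnight at 37 °C. MIC is the lowest concentration with no visible growth (<0.1 OD600). DMSO at equivalent concentrations was checked.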

[3] = tested on: Staphylococcus aureus; test: Antibacterial activity against methicillin resistant Staphylococcus aureus NCTC 13616 assessed as bacterial growth inhibition incubated for overnight by microbroth dilution method; assay type: functional; summary of the method: as §2
[4] = tested on: Staphylococcus aureus; test: Antibacterial activity against methicillin resistant Staphylococcus aureus USA 300 assessed as bacterial growth inhibition incubated for overnight by microbroth dilution method; assay type: functional; summary of the method: as §2
[5] = tested on: Enterococcus faecalis; test: Antibacterial activity against vancomycin resistant Enterococcus faecalis NCTC 12201 assessed as bacterial growth inhibition incubated for overnight by microbroth dilution method; assay type: functional; summary of the method: as §2
[6] = tested on: Enterococcus faecium; test: Antibacterial activity against vancomycin resistant Enterococcus faecium NCTC 12204 assessed as bacterial growth inhibition incubated for overnight by microbroth dilution method; assay type: functional; summary of the method: as §2
[7] = tested on: Acinetobacter baumannii; test: Antibacterial activity against Acinetobacter baumannii AYE assessed as bacterial growth inhibition incubated for overnight by microbroth dilution method; assay type: functional; summary of the method: as §1
[8] = tested on: Acinetobacter baumannii; test: Antibacterial activity against Acinetobacter baumannii ATCC 17978 assessed as bacterial growth inhibition incubated for overnight by microbroth dilution method; assay type: functional; summary of the method: as §1
[9] = tested on: Pseudomonas aeruginosa; test: Antibacterial activity against Pseudomonas aeruginosa PAO1 assessed as bacterial growth inhibition incubated for overnight by microbroth dilution method; assay type: functional; summary of the method: as §1
[10] = tested on: Escherichia coli; test: Antibacterial activity against Escherichia coli NCTC 12923 assessed as bacterial growth inhibition incubated for overnight by microbroth dilution method; assay type: functional; summary of the method: as §1
[11] = tested on: Klebsiella pneumoniae; test: Synergistic antibacterial activity against Klebsiella pneumoniae NCTC 13368 assessed as rifampicin MIC at <=0.25 times MIC incubated for overnight by microbroth dilution checkerboard assay; assay type: functional
Summary of the method: (§3)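 Checkerboard microdilution under MIC conditions (TSB, overnight, 37 °C). Two-fold series of each agent were combined on one plate before bacteria were added, and single-agent MICs were measured on the same plate. FIC = sum of combination MIC/alone MIC for each agent, taken from the most synergistic well. Three independent repeats, mean ± SD. ≤0.5 was taken as strong synergy and 0.5–<1 as weak.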

[12] = tested on: Klebsiella pneumoniae; test: Synergistic antibacterial activity against […] Klebsiella pneumoniae M6 assessed as rifampicin MIC at <=0.25 times MIC incubated for overnight by microbroth dilution checkerboard assay; assay type: functional
Summary of the method: (§4)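 Checkerboard run under the MIC conditions (TSB, overnight, 37 °C). Antibiotic and lipoguanidine 2-fold series were combined on one plate before bacteria were added. Growth/no-growth was scored as for the MIC (<0.1 OD600). Single-agent MICs were measured on the same plates. Three independent repeats were done.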

[13] = tested on: Acinetobacter baumannii; test: Synergistic antibacterial activity against Acinetobacter baumannii AYE assessed as rifampicin MIC at <=0.25 times MIC incubated for overnight by microbroth dilution checkerboard assay; assay type: functional; summary of the method: as §3
[14] = tested on: Acinetobacter baumannii; test: Synergistic antibacterial activity against Acinetobacter baumannii ATCC 17978 assessed as rifampicin MIC at <=0.25 times MIC incubated for overnight by microbroth dilution checkerboard assay; assay type: functional; summary of the method: as §3
[15] = tested on: Pseudomonas aeruginosa; test: Synergistic antibacterial activity against Pseudomonas aeruginosa PAO1 assessed as rifampicin MIC at <=0.25 times MIC incubated for overnight by microbroth dilution checkerboard assay; assay type: functional
Summary of the method: (§5)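 Checkerboard microdilution in Tryptic Soy Broth, run like the MIC assay. Overnight TSB cultures were back-diluted to OD 0.01 and added 1:1 to the combined two-fold series of both agents, then incubated overnight at 37 °C. Growth/no-growth was called at <0.1 OD600. MICs alone were read on the same plates. FIC index came from the most synergistic well; three independent repeats, mean ± SD.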

[16] = tested on: Pseudomonas aeruginosa; test: Synergistic antibacterial activity against Pseudomonas aeruginosa NCTC 13437 assessed as rifampicin MIC at <=0.25 times MIC incubated for overnight by microbroth dilution checkerboard assay; assay type: functional; summary of the method: as §5
[17] = tested on: Escherichia coli; test: Synergistic antibacterial activity against Escherichia coli NCTC 12923 assessed as rifampicin MIC at <=0.25 times MIC incubated for overnight by microbroth dilution checkerboard assay; assay type: functional; summary of the method: as §3
[18] = tested on: Staphylococcus aureus; test: Antibacterial activity against methicillin sensitive Staphylococcus aureus 1199B assessed as bacterial growth inhibition incubated for overnight by microbroth dilution method; assay type: functional; summary of the method: as §2
[19] = tested on: Klebsiella pneumoniae; test: Synergistic antibacterial activity against Klebsiella pneumoniae NCTC 13368 assessed as fold change in rifampicin MIC at <=0.25 times MIC incubated for overnight by microbroth dilution checkerboard assay relative to rifampicin alone; assay type: functional; summary of the method: as §4
[20] = tested on: Acinetobacter baumannii; test: Synergistic antibacterial activity against Acinetobacter baumannii AYE assessed as fold change in rifampicin MIC at <=0.25 times MIC incubated for overnight by microbroth dilution checkerboard assay relative to rifampicin alone; assay type: functional; summary of the method: as §3
[21] = tested on: Acinetobacter baumannii; test: Synergistic antibacterial activity against Acinetobacter baumannii ATCC 17978 assessed as fold change in rifampicin MIC at <=0.25 times MIC incubated for overnight by microbroth dilution checkerboard assay relative to rifampicin alone; assay type: functional; summary of the method: as §3
[22] = tested on: Pseudomonas aeruginosa; test: Synergistic antibacterial activity against Pseudomonas aeruginosa PAO1 assessed as fold change in rifampicin MIC at <=0.25 times MIC incubated for overnight by microbroth dilution checkerboard assay relative to rifampicin alone; assay type: functional; summary of the method: as §5
[23] = tested on: Pseudomonas aeruginosa; test: Synergistic antibacterial activity against Pseudomonas aeruginosa NCTC 13437 assessed as fold change in rifampicin MIC at <=0.25 times MIC incubated for overnight by microbroth dilution checkerboard assay relative to rifampicin alone; assay type: functional; summary of the method: as §5
[24] = tested on: Escherichia coli; test: Synergistic antibacterial activity against Escherichia coli NCTC 12923 assessed as fold change in rifampicin MIC at <=0.25 times MIC incubated for overnight by microbroth dilution checkerboard assay relative to rifampicin alone; assay type: functional; summary of the method: as §3
[25] = tested on: Klebsiella pneumoniae; test: Antibacterial activity against Klebsiella pneumoniae M6 assessed as bacterial growth inhibition incubated for overnight by microbroth dilution method
[26] = tested on: Klebsiella pneumoniae; test: Antibacterial activity against ESBL Klebsiella pneumoniae NCTC 13368 assessed as bacterial growth inhibition incubated for overnight by microbroth dilution method
[27] = tested on: Enterococcus faecalis; test: Antibacterial activity against vancomycin sensitive Enterococcus faecalis NCTC 775 assessed as bacterial growth inhibition incubated for overnight by microbroth dilution method
[28] = tested on: Erythrocyte; test: Hemolytic activity in human Red blood cells at 512 microg/ml measured after 1 hrs by absorbance based assay; assay type: toxicity, cell-based; conditions: dose 512 µg/ml
Summary of the method: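 Titrations in PBS were incubated with freshly collected human red blood cells for 1 h at 37 °C. Controls were 0.1% Triton-X-100 (full lysis) and PBS alone (no lysis). After centrifugation, supernatant OD550 was read. % haemolysis = (AP−AB)/(AC−AB)×100. Data are means and standard error of three biological replicates.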

| Compound | MIC [1] | MIC [2] | MIC [3] | MIC [4] | MIC [5] | MIC [6] | MIC [7] | MIC [8] | MIC [9] | MIC [10] | MIC [11] | MIC [12] | MIC [13] | MIC [14] | MIC [15] | MIC [16] | MIC [18] | MIC [25] | MIC [26] | MIC [27] | also measured |
| --- | --- | --- | --- | --- | --- | --- | --- | --- | --- | --- | --- | --- | --- | --- | --- | --- | --- | --- | --- | --- | --- |
| N=C(N)NCCCCCCCCNC(=N)N | > 128 µg/mL | 128 µg/mL (≈ 561 µM) | > 128 µg/mL | 128 µg/mL (≈ 561 µM) | > 128 µg/mL | > 128 µg/mL | > 128 µg/mL | > 128 µg/mL | > 128 µg/mL | > 128 µg/mL | 32 µg/mL | 16 µg/mL | 8 µg/mL | 1 µg/mL | 32 µg/mL | 32 µg/mL | > 128 µg/mL | > 128 µg/mL | > 128 µg/mL | > 128 µg/mL | MIC [17]: 8 µg/mL; fold change (FC) [19]: 0; fold change (FC) [20]: 0; fold change (FC) [21]: >=4; fold change (FC) [22]: 0; fold change (FC) [23]: 0; fold change (FC) [24]: 0 |
| CCCCC/C=C\C/C=C\CCCCCCCCNC(=N)NCCCCNC(=N)N | 64 µg/mL (≈ 152 µM) | 4 µg/mL (≈ 9.51 µM) | 4 µg/mL (≈ 9.51 µM) | 4 µg/mL (≈ 9.51 µM) | 8 µg/mL (≈ 19 µM) | 8 µg/mL (≈ 19 µM) | > 64 µg/mL | 32 µg/mL (≈ 76.1 µM) | 64 µg/mL (≈ 152 µM) | 8 µg/mL (≈ 19 µM) | ≤ 0.125 µg/mL | ≤ 0.125 µg/mL | ≤ 0.125 µg/mL | ≤ 0.125 µg/mL | 2 µg/mL | 4 µg/mL | 4 µg/mL (≈ 9.51 µM) | 32 µg/mL (≈ 76.1 µM) | > 64 µg/mL | 8 µg/mL (≈ 19 µM) | MIC [17]: 4 µg/mL; fold change (FC) [19]: >=4; fold change (FC) [20]: >=4; fold change (FC) [21]: >=4; fold change (FC) [22]: >=4; fold change (FC) [23]: >=4; fold change (FC) [24]: >=4 |
| CCCCCCCCCCCCCCCCNC(=N)NCCCCN | > 128 µg/mL | 2 µg/mL (≈ 5.64 µM) | 2 µg/mL (≈ 5.64 µM) | 2 µg/mL (≈ 5.64 µM) | 2 µg/mL (≈ 5.64 µM) | 2 µg/mL (≈ 5.64 µM) | 32 µg/mL (≈ 90.2 µM) | 4 µg/mL (≈ 11.3 µM) | > 128 µg/mL | 32 µg/mL (≈ 90.2 µM) | 2 µg/mL | 0.25 µg/mL | ≤ 0.125 µg/mL | 0.25 µg/mL | 2 µg/mL | 16 µg/mL | 4 µg/mL (≈ 11.3 µM) | 8 µg/mL (≈ 22.6 µM) | > 128 µg/mL | 2 µg/mL (≈ 5.64 µM) | Activity [28]: Toxic; fold change (FC) [19]: >=4; fold change (FC) [20]: >=4; fold change (FC) [21]: >=4; fold change (FC) [22]: >=4; fold change (FC) [23]: 0 |
| CCCCCCCC/C=C\CCCCCCCCNC(=N)NCCCCCCCCNC(=N)N | > 128 µg/mL | 4 µg/mL (≈ 8.35 µM) | 4 µg/mL (≈ 8.35 µM) | 2 µg/mL (≈ 4.18 µM) | 4 µg/mL (≈ 8.35 µM) | 4 µg/mL (≈ 8.35 µM) | 16 µg/mL (≈ 33.4 µM) | 16 µg/mL (≈ 33.4 µM) | > 128 µg/mL | 32 µg/mL (≈ 66.8 µM) |  |  |  |  |  |  | 4 µg/mL (≈ 8.35 µM) | 64 µg/mL (≈ 134 µM) | 128 µg/mL (≈ 267 µM) | 4 µg/mL (≈ 8.35 µM) |  |
| NCCCCCCCCN=C(N)N | > 128 µg/mL | 128 µg/mL (≈ 687 µM) | > 128 µg/mL | 128 µg/mL (≈ 687 µM) | > 128 µg/mL | > 128 µg/mL | > 128 µg/mL | > 128 µg/mL | > 128 µg/mL | 128 µg/mL (≈ 687 µM) | 32 µg/mL | 16 µg/mL | 4 µg/mL | 1 µg/mL | 32 µg/mL | 32 µg/mL | > 128 µg/mL | > 128 µg/mL | > 128 µg/mL | > 128 µg/mL | MIC [17]: 16 µg/mL; fold change (FC) [19]: 0; fold change (FC) [20]: >=4; fold change (FC) [21]: >=4; fold change (FC) [22]: 0; fold change (FC) [23]: 0; fold change (FC) [24]: 0 |

From ChEMBL document CHEMBL5357066, “Development of Novel Membrane Disrupting Lipoguanidine Compounds Sensitizing Gram-Negative Bacteria to Antibiotics” (ACS Med Chem Lett, 2024)
